This excerpt belongs to a sample that is enriched for hits.
CHOP UPR activ: activators of apoptotic arm of unfolded protein response (CHOP); AID 449763; CHO-CHOP luciferase reporter, UPR activation, luminescence; percent of tunicamycin response over DMSO baseline; activation, % at 10 µM; hit rate 0.34% among 330,000;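 active means at 10 µM dose, activation of 40% or more, normalized to positive control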;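 further: 100% = tunicamycin at 10 µg/mL and 0% = DMSO alone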
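System: CHO-CHOP luciferase reporter cell line; amount: 500 cells/well; buffer or medium: F12 medium containing 10% fetal bovine serum; incubation: 6 h compound exposure at 37 °C after overnight seeding; measured by: luciferase luminescence after 10 min with Steady-Glo reagent; evaluation: % reporter activation, DMSO baseline versus tunicamycin full activation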
Dynein transport: blocks dynein driven cargo transport along microtubules; 3617.4 mouse cells, GR-EGFP nuclear translocation imaging; test concentration mostly 20 µM; stimulated with dexamethasone, 1 µM; hits give low values; AID 1381; z-score, hits read low; hit rate 0.47% among 220,000;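 active means plate z-score of nuclear minus cytoplasmic receptor signal below a set negative limit, without overly bright fluorescence or cell loss, cut at about -3.5 in these data, passing the limit was not always enough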;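 further: z-score of nuclear minus cytoplasmic ring GR-EGFP intensity difference per well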
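Buffer or medium: tet-free, stripped-serum medium; Also added: dexamethasone, 1.0 µM final; Technique: high-content fluorescence imaging after fixation; Times: 48 h induction, 1 h compound, 30 min dex at 37 °C; Read-out: per-cell GR-EGFP intensity, nucleus versus surrounding cytoplasmic ring, well-averaged.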
T cruzi inh: T. cruzi replication inhibition | T. cruzi beta-gal in NIH3T3, luminescence, 90 h | inhibition, % (test concentration not listed) | hit rate 1.4% among 300,000;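 active means mean inhibition across valid replicates above about 55%, limit read from the data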;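 further: signal also drops with host cell toxicity which is not excluded here; 0% = plate median of DMSO wells and 100% = zero luminescence signal; higher percent means less beta-gal luminescence so fewer parasites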
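System: NIH/3T3 fibroblasts plus reporter T. cruzi. Medium: DMEM plus 2% FBS. Probe or stimulus: 5000 reporter trypomastigotes per well. Compound: single 50 nL compound addition per well in DMSO. Incubation: co-culture of at least 90 h after 3 h attachment. Detection: GalScreen β-gal luminescence, detergent lysis, 60 min. Evaluation: parasite load inhibition, %.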
Lmaj promast: inhibitors of Leishmania major promastigote growth; AID 1063; Leishmania major promastigotes, resazurin fluorescence viability; inhibition, % at 10 µM; hit rate 9% among 200,000; in the data active means inhibition above about 50%;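 further: promastigotes grown with compound for 44 hours at 28 °C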
CHOP inhibitor: CHOP inhibition in unfolded protein response; AID 2732; inhibition, % at 10 µM; CHO-K1 CHOP-promoter luciferase, tunicamycin-induced, 15-18 h; hit rate 3.8% among 220,000;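 active means compounds that reduced the stress-induced luciferase reporter signal by more than about 70% of percent inhibition, limit read from the data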;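 further: 0% = tunicamycin plus vehicle and 100% = wells without tunicamycin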
XBP1 UPR activ: adaptive UPR (XBP1) activation | CHO-XBP1 luciferase reporter, IRE1-XBP1 UPR activation, luminescence; percent of tunicamycin response, DMSO as zero | activation, % at 20 µM | hit rate 0.33% among 330,000 | AID 463104;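 active means versus positive control, 20 µM dose yields 30% or more activation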;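 further: 100% = tunicamycin at 10 µg/mL and 0% = DMSO only wells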
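Assay system: IRE1-XBP1 luciferase reporter CHO line. Input: 1000 cells/well. Buffer or medium: F12 with 10% serum. Doses: 20 µM, 1% DMSO. Times: overnight seeding at 37 °C, 6 h compound treatment at 37 °C. Technique: Steady-Glo luciferase glow luminescence, 10 min after reagent addition.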
XBP1 UPR conf: adaptive UPR (XBP1) activation, confirmed; shares compounds with XBP1 UPR activ; CHO-XBP1 IRE1-XBP1 luciferase reporter, luminescence; activation, % at 20 µM; hit rate 63% among 1,000; AID 485299;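 active means reporter signal at least 30% of the positive control's activation in two or more of four replicate wells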;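 further: plate controls were DMSO negative control for no effect and tunicamycin 10 µg/mL positive control for full effect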
* hit, by the source's call.

Results for Cc1ccc(S(=O)(=O)N(C)c2c(C)ccc(S(=O)(=O)Nc3ccncc3)c2C)cc1 ?
CHOP UPR activ: -0.5; Dynein transport: -0.367; T cruzi inh: 3.5; Lmaj promast: -5.0; CHOP inhibitor: 52.9; XBP1 UPR activ: -2.5

How did COc1ccc2nc(NC(=O)c3cccc(-c4cc5ccccc5oc4=O)c3)sc2c1 do in these assays?
CHOP UPR activ: 24.8; Dynein transport: 0.0744; T cruzi inh: 24.7; Lmaj promast: -8.1; CHOP inhibitor: 105.4*; XBP1 UPR activ: 77.9*; XBP1 UPR conf: 54.5*

Results for Brc1cc2c(cc1/C=N/Nc1nc3ccccc3s1)OCO2 ?
CHOP UPR activ: 4.4; Dynein transport: -0.25; T cruzi inh: -0.8; Lmaj promast: -1.6; CHOP inhibitor: 68.8; XBP1 UPR activ: 33.3*; XBP1 UPR conf: 155.2*

How did O=[N+]([O-])c1cccc(/C=C/c2nc(C=Nc3ccccc3)c(O)o2)c1 do in these assays?
CHOP UPR activ: 1.8; Dynein transport: 1.99; T cruzi inh: -12.7; Lmaj promast: -3.1; CHOP inhibitor: 7.8; XBP1 UPR activ: 35.7*; XBP1 UPR conf: 24.4

How did CN(C)CC/C=C1\c2ccc(F)cc2Sc2cc(F)c(Cl)cc21 do in these assays?
CHOP UPR activ: 1.7; T cruzi inh: 39.9; XBP1 UPR activ: 86.0*; XBP1 UPR conf: 122.2*

What do the screens show for `Cc1cc(C)cc(NC(=S)Nc2ccc(Cl)c(Cl)c2)c1`?
CHOP UPR activ: -0.7; Dynein transport: -0.611; T cruzi inh: 16.2; Lmaj promast: 40.9; CHOP inhibitor: 17.2; XBP1 UPR activ: -2.3

How did O=C(CSc1nnc(SCc2cccc3ccccc23)s1)Nc1ccc(C(=O)O)cc1 do in these assays?
CHOP UPR activ: -0.4; Dynein transport: 0.397; T cruzi inh: -6.2; Lmaj promast: -8.2; CHOP inhibitor: 8.9; XBP1 UPR activ: -3.2

How did O=C(O)c1ccccc1NC(c1ccccc1)c1ccc(Cl)cc1 (stereo unspecified) do in these assays?
CHOP UPR activ: -2.0; T cruzi inh: -13.8; XBP1 UPR activ: -3.6

Results for CN1C(=O)/C(=N\OC(=O)c2cccc3ccccc23)c2ccccc21 ?
CHOP UPR activ: 6.2; Dynein transport: -1.95; T cruzi inh: -16.8; Lmaj promast: -5.7; CHOP inhibitor: 95.1*; XBP1 UPR activ: 42.5*; XBP1 UPR conf: 5.3

Results for O=C(N/N=C/c1ccccc1Cl)c1[nH]c2ccc(Br)cc2c1-c1ccccc1 ?
CHOP UPR activ: -0.4; Dynein transport: -0.313; T cruzi inh: 41.8; Lmaj promast: 10.3; CHOP inhibitor: -7.8; XBP1 UPR activ: 49.7*; XBP1 UPR conf: 59.1*

Results for Cc1ccc2nc(N(CCCN(C)C)C(=O)c3ccc(S(=O)(=O)N4CCc5ccccc5C4)cc3)sc2c1 ?
CHOP UPR activ: 36.2; T cruzi inh: 28.2; XBP1 UPR activ: 93.5*; XBP1 UPR conf: 49.2*

What do the screens show for `CC(=O)c1cccc(Nc2nc(-c3cccc([N+](=O)[O-])c3)cs2)c1`?
CHOP UPR activ: 5.3; Dynein transport: 0.914; T cruzi inh: 44.0; Lmaj promast: 25.7; CHOP inhibitor: 54.8; XBP1 UPR activ: 42.7*; XBP1 UPR conf: 32.4*

How did COc1cc(/C=C/c2ccc3cccc(O)c3n2)ccc1O do in these assays?
CHOP UPR activ: 28.3; T cruzi inh: 22.1; XBP1 UPR activ: 60.3*; XBP1 UPR conf: 36.5*

How did CCCC[C@@H](CNC)NC[C@H](Cc1ccc(O)cc1)NCCc1ccc(OCC)cc1 do in these assays?
CHOP UPR activ: 0.8; T cruzi inh: 18.4; XBP1 UPR activ: -1.1

What do the screens show for `CC(C)(C)c1ccc(C(=O)N2CCC(C(=O)c3ccccc3)CC2)cc1`?
CHOP UPR activ: -1.0; T cruzi inh: 9.4; XBP1 UPR activ: -1.0

How did Cn1cccc1Cc1nnc(SCC(=O)Nc2nc3ccccc3s2)n1CCc1ccccc1 do in these assays?
CHOP UPR activ: 5.1; Dynein transport: 2.31; Lmaj promast: 4.0; CHOP inhibitor: 94.9*; XBP1 UPR activ: 30.1*; XBP1 UPR conf: 13.4

What do the screens show for `CC(=O)NC(CC(=O)NNC(=O)c1cc2ccccc2cc1O)c1ccccc1` (stereo unspecified)?
CHOP UPR activ: 0.5; T cruzi inh: -15.3; XBP1 UPR activ: -8.1

What do the screens show for `COC(=O)c1c(NC(=O)c2nc3ccccc3s2)sc2c1CC(C)(C)NC2(C)C`?
CHOP UPR activ: 26.0; Dynein transport: -0.068; T cruzi inh: 49.9; Lmaj promast: 87.3*; CHOP inhibitor: 66.7; XBP1 UPR activ: 41.3*; XBP1 UPR conf: 47.7*

What do the screens show for `CS(=O)(=O)N1CCN(c2ccc(NC(=O)C(c3ccccc3)c3ccccc3)cc2)CC1`?
CHOP UPR activ: -1.1; Dynein transport: -0.0608; T cruzi inh: -10.0; Lmaj promast: 6.6; CHOP inhibitor: 39.1; XBP1 UPR activ: -1.1

How did CCOc1ccc(NC(=S)NC(=O)/C=C/c2ccc(C)cc2)c([N+](=O)[O-])c1 do in these assays?
CHOP UPR activ: 34.5; Dynein transport: 0.494; T cruzi inh: 25.2; Lmaj promast: 3.2; CHOP inhibitor: 62.9; XBP1 UPR activ: 213.0*; XBP1 UPR conf: 143.8*

How did CCCCCCCCCCOC(=O)Cn1c(COc2ccccc2OC)[n+](C)c2ccccc21 do in these assays?
CHOP UPR activ: 11.1; T cruzi inh: 49.6; XBP1 UPR activ: 76.8*; XBP1 UPR conf: 52.2*

What do the screens show for `COc1ccc(OC)c(Nc2nc(NCc3ccco3)nc(N)c2[N+](=O)[O-])c1`?
CHOP UPR activ: 0.8; Dynein transport: 0.615; T cruzi inh: 6.9; CHOP inhibitor: 33.8; XBP1 UPR activ: 55.1*; XBP1 UPR conf: 61.8*

Results for Cc1cc(NC(=O)c2ccc(Cl)c(S(=O)(=O)N3CCCCC3)c2)no1 ?
CHOP UPR activ: 10.5; T cruzi inh: -20.3; XBP1 UPR activ: -5.1

What do the screens show for `COc1cccc(C(=O)Oc2cc3c4c(c2)C(C)=CC(C)(C)N4C(=O)C3=O)c1`?
CHOP UPR activ: 3.3; Dynein transport: -0.406; T cruzi inh: -35.0; Lmaj promast: 3.2; CHOP inhibitor: 6.6; XBP1 UPR activ: 50.4*; XBP1 UPR conf: 253.4*

Results for CC(=O)O[C@H]1C[C@@]2(C)[C@@H](C[C@@H](O)[C@H]3[C@@]4(C)CC[C@@H](O)[C@@H](C)[C@@H]4CC[C@@]32C)/C1=C(\CCC=C(C)C)C(=O)O ?
CHOP UPR activ: 0.5; T cruzi inh: -19.9; XBP1 UPR activ: -7.7

Results for COc1ccc(NS(=O)(=O)c2cccs2)cc1S(=O)(=O)N1CCOCC1 ?
CHOP UPR activ: -0.2; T cruzi inh: -3.2; XBP1 UPR activ: -2.8
